≈ marks a conversion by molar mass, not a printed value.
Experiments:
[1] = Oral bioavailability in cynomolgus monkey at 1 mg/kg dosed as nano suspension measured up to 24 hrs by LC-MS/MS analysis; assay type: ADME, organism-based, Macaca fascicularis; conditions: in vivo
How it was run: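 Oral dosing as a nanosuspension in Sprague–Dawley rat, male Beagle dog and male cynomolgus monkey; dogs pretreated with pentagastrin.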

PXR (NR1I2) = biological target: T1, PXR (NR1I2) (Homo sapiens, UniProt O75469); test: Transactivation of PXR (unknown origin) assessed as CYP450 induction relative to 10 uM rifampicin; assay type: ADME
T1 sequence (O75469 whole entry): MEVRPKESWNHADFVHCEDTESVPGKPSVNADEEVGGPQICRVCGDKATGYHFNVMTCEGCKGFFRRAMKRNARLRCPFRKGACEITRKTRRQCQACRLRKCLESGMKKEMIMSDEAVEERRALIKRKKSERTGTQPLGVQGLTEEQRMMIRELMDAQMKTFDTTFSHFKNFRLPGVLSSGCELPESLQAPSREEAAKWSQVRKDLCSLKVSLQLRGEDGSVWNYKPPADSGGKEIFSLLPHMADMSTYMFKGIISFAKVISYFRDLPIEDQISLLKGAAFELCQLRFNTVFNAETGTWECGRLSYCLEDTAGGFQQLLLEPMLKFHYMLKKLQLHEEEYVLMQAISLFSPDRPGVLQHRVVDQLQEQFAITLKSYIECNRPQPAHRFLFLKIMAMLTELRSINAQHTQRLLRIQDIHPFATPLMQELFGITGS
How it was run: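 PXR in vitro transactivation assay; maximal response expressed relative to 10 μM rifampicin set as 100%.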

Cytochrome P450 1A2 = biological target: T2, Cytochrome P450 1A2 (Homo sapiens, UniProt P05177); test: Inhibition of CYP1A2 in human liver microsomes; assay type: ADME
T2 sequence (P05177 whole entry): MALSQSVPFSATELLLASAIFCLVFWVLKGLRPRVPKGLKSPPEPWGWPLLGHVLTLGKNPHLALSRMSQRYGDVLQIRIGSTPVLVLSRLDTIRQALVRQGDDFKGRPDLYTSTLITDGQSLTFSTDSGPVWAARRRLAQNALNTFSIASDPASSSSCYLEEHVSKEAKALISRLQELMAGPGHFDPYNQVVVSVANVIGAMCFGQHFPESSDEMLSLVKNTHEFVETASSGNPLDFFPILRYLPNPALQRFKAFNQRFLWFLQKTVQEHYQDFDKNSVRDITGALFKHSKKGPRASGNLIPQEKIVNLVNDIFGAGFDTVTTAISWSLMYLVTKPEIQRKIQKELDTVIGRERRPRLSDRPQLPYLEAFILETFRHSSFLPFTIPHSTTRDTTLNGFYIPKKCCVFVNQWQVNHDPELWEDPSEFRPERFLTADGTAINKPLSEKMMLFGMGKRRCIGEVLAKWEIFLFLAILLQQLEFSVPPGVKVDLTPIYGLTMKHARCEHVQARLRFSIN

[2] = Toxicity in Beagle dog assessed as changes in bilirubin level at 300 mg/kg, po; assay type: organism-based, Canis lupus familiaris; conditions: in vivo
How it was run: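 Dogs given a single acute oral dose of 300 mg/kg; bilirubin and other clinical pathology assessed; Cmax and AUC measured.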

[3] = biological target: T3, Nuclear receptor subfamily 1 group I member 2 (Homo sapiens, UniProt O75469); test: Transactivation of PXR (unknown origin) assessed as CYP450 induction; assay type: ADME
T3 sequence (O75469 whole entry): T1 sequence (O75469 whole entry)

[4] = Aqueous solubility of the compound at pH 6.5; assay type: physicochemical; conditions: buffer
Cytochrome P450 2B6 = biological target: T4, Cytochrome P450 2B6 (Homo sapiens, UniProt P20813); test: Inhibition of CYP2B6 in human liver microsomes; assay type: ADME
T4 sequence (P20813 whole entry): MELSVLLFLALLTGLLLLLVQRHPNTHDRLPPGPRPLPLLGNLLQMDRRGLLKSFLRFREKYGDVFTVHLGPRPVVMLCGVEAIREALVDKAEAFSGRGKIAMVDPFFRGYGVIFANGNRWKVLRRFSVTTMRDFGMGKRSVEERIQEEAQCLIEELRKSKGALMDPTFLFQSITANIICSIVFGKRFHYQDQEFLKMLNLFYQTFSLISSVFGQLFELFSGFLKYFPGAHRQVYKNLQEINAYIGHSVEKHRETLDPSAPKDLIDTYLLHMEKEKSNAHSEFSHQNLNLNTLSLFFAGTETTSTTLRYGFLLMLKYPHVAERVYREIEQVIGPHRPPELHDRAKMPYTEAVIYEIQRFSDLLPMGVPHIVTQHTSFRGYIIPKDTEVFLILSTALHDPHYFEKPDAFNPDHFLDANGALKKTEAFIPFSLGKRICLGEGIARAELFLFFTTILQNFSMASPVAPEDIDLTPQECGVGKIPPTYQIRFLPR

[5] = Half life in Beagle dog at 1 mg/kg, iv measured up to 24 hrs by LC-MS/MS analysis; assay type: ADME, organism-based, Canis lupus familiaris; conditions: in vivo
How it was run: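 Male Beagle dogs and male cynomolgus monkeys, 1 mg/kg by 5 min iv infusion in 9:1 PEG:EtOH, n=3.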

Cytochrome P450 3A4 = Cytochrome P450 3A4 (Homo sapiens, UniProt P08684); test: Time dependent inhibition of CYP3A4 in human liver microsomes assessed as inhibition constant; assay type: ADME
Cytochrome P450 3A4, sequence (P08684 whole entry): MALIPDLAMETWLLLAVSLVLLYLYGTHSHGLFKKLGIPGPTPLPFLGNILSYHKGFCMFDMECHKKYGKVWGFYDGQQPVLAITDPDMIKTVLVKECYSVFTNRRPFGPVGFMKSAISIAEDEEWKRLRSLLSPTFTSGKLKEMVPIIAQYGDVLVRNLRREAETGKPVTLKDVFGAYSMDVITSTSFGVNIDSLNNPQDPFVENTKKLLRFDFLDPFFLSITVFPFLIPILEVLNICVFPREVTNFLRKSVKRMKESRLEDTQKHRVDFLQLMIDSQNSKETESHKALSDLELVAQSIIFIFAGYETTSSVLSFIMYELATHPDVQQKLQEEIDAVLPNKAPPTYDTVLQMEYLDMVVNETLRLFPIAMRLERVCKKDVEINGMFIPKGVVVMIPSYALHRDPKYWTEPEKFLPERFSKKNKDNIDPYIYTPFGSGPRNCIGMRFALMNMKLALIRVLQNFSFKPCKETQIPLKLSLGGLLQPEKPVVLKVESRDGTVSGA

[6] = Dissociation constant, pKa of compound by spectrophotometric analysis; assay type: physicochemical
[7] = Hemodynamic activity in conscious telemeterized rat assessed as change in blood pressure at >= 10 mg/kg; assay type: ADME, organism-based; conditions: in vivo
[8] = Volume of steady state distribution in Beagle dog at 1 mg/kg, iv measured up to 24 hrs by LC-MS/MS analysis; assay type: ADME, organism-based, Canis lupus familiaris; conditions: in vivo
How it was run: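 Male Beagle dog or male cynomolgus monkey; 1 mg/kg as 5 min iv infusion in 9:1 PEG:EtOH; n = 3; volume of distribution at steady state.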

[9] = Plasma concentration in Harlan Sprague-Dawley rat at 10 mg/kg, po measured after 5 hrs; assay type: ADME, organism-based
[10] = biological target: T5, Solute carrier organic anion transporter family member 1B1 (Homo sapiens, UniProt Q9Y6L6); test: Inhibition of OATP1B1 (unknown origin); assay type: ADME
T5 sequence (Q9Y6L6 whole entry): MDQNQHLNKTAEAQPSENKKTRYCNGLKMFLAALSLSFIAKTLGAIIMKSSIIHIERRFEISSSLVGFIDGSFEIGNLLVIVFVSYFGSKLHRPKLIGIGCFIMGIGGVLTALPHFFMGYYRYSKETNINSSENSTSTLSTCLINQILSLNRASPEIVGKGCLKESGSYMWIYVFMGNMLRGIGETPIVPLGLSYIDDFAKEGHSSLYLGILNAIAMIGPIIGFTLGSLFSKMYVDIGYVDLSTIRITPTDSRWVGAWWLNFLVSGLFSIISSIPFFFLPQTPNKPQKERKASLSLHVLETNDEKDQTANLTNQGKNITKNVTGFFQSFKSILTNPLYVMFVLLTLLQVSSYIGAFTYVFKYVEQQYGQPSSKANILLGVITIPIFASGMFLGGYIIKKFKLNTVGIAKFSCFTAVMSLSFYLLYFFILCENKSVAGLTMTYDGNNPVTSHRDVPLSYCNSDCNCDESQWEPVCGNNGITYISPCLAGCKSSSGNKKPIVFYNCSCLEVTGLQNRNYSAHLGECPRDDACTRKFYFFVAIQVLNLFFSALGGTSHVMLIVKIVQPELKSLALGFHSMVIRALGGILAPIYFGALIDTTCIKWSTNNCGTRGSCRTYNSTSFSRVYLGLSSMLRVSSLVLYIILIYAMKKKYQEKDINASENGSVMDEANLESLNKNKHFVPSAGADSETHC

Structure (SMILES): CNc1nc(Nc2ccc(-n3cnc(C)n3)c(OC)c2)nc2c1CC[C@H]2c1ccc(F)cc1
- F [1]: 45%
- Emax (PXR (NR1I2)): 36%
- IC50 (Cytochrome P450 1A2): > 40 µM
- Activity [2]: Non-Toxic
- EC50 [3]: > 2.7 µM
- solubility [4]: 0.1 µg/mL (≈ 0.224 µM)
- IC50 (Cytochrome P450 2B6): > 40 µM
- t1/2 [5]: 8.7 h
- Ki (Cytochrome P450 3A4): 83 µM
- pKa [6]: 5.9
- Activity [7]: Non-Toxic
- Vdss [8]: 6.1 L/kg
- concentration at 5 h [9]: 1400 nM
- IC50 [10]: 0.066 µM

Source: ChEMBL document CHEMBL4699441, “Identification and Preclinical Evaluation of the Bicyclic Pyrimidine γ-Secretase Modulator BMS-932481” (ACS Med Chem Lett, 2019)
